Here are results for 13 compounds from ChEMBL document CHEMBL4261620, “Design, synthesis, and biological evaluation of 4-chloro-2H-thiochromenes featuring nitrogen-containing side chains as potent antifungal agents” (Bioorg Med Chem Lett, 2018).

Values after ≈ are worked out from the molar mass of the structure shown.

Holding throughout (format): functional
In assay [1] the test system is Candida albicans. In words: Antifungal activity against fluconazole-sensitive Candida albicans ATCC SC5314 after 2 to 7 days by broth microdilution method. The gist of the method:
(§1)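 Broth microdilution in 96-well plates per NCCLS. Compounds and fluconazole reference dissolved in DMSO, serially diluted in growth medium, then inoculum suspension added, final concentrations 128 to 0.25 µg/mL (twofold series). Incubated at 32°C. MIC read visually after 2-7 d.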

For assay [2], the system named is Candida albicans. The experiment in a line: Antifungal activity against fluconazole-resistant Candida albicans 103 after 2 to 7 days by broth microdilution method. The gist of the method:
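Broth microdilution per NCCLS. Compounds dissolved in DMSO, serially diluted in growth medium, then inoculum suspension added to give final concentrations of 128 to 0.25 µg/mL (twofold steps). Plates incubated at 32°C. MIC read by visual observation after 2-7 d. Fluconazole served as reference drug.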
Background: In broth dilution the organism is exposed to a series of concentrations in liquid medium.

In the next assay the test system is Aspergillus fumigatus. In words: Antifungal activity against Aspergillus fumigatus cgmcc 3.7795 after 2 to 7 days by broth microdilution method. The gist of the method:
as §1

Another assay relates to Candida tropicalis. In words: Antifungal activity against Candida tropicalis cgmcc 2.3739 after 2 to 7 days by broth microdilution method. The gist of the method:
as §1

Assay [3] concerns Candida albicans. The experiment in a line: Antifungal activity against Candida albicans cpcc 400616 after 2 to 7 days by broth microdilution method. The method in brief:
as §1

The next assay deals with Cryptococcus neoformans. In words: Antifungal activity against Cryptococcus neoformans cgmcc 2.3161 after 2 to 7 days by broth microdilution method. The gist of the method: as §1

`O=C1CCSc2ccc(Cl)cc21`: the minimal inhibitory concentration (MIC) against Candida albicans [1] is 4 µg/mL (≈ 20.1 µM); against Candida albicans [2], 16 µg/mL (≈ 80.5 µM); against Aspergillus fumigatus, > 128 µg/mL; against Candida tropicalis, 8 µg/mL (≈ 40.3 µM); in the assay on Candida albicans [3] it was 16 µg/mL (≈ 80.5 µM); in the assay with Cryptococcus neoformans, 32 µg/mL (≈ 161 µM).
`Fc1ccc2c(c1)C(Cl)=C(Cn1cncn1)CS2`: the MIC is 4 µg/mL (≈ 14.2 µM) in the assay with Candida albicans [1]; 32 µg/mL (≈ 114 µM) in the assay with Candida albicans [2]; > 128 µg/mL in the assay on Aspergillus fumigatus; 8 µg/mL (≈ 28.4 µM) against Candida tropicalis; 16 µg/mL (≈ 56.8 µM) against Candida albicans [3]; 64 µg/mL (≈ 227 µM) against Cryptococcus neoformans.
In the case of `ClC1=C(CN2CCCC2)CSc2ccc(Br)cc21`, the MIC in the assay on Candida albicans [1] was 8 µg/mL (≈ 23.2 µM); in the assay with Candida albicans [2], 64 µg/mL (≈ 186 µM); in the assay with Aspergillus fumigatus, > 128 µg/mL; with Candida tropicalis it was 128 µg/mL (≈ 371 µM); in the assay on Candida albicans [3], 16 µg/mL (≈ 46.4 µM); in the assay on Cryptococcus neoformans, 8 µg/mL (≈ 23.2 µM).
For the compound `ClC1=C(Cn2ccnc2)CSc2ccc(Cl)cc21`, the minimal inhibitory concentration (MIC) came to 16 µg/mL (≈ 53.8 µM) against Candida albicans [1]; 64 µg/mL (≈ 215 µM) in the assay with Candida albicans [2]; 64 µg/mL (≈ 215 µM) against Aspergillus fumigatus; 64 µg/mL (≈ 215 µM) against Candida tropicalis; 32 µg/mL (≈ 108 µM) against Candida albicans [3]; 8 µg/mL (≈ 26.9 µM) with Cryptococcus neoformans.
For the compound `CCN(CC)CC1=C(Cl)c2cc(Br)ccc2SC1`, the minimal inhibitory concentration (MIC) in the assay on Candida albicans [1] was 8 µg/mL (≈ 23.1 µM); against Candida albicans [2] it was 64 µg/mL (≈ 185 µM); in the assay on Aspergillus fumigatus, > 128 µg/mL; in the assay on Candida tropicalis it was 64 µg/mL (≈ 185 µM); in the assay on Candida albicans [3], 16 µg/mL (≈ 46.1 µM); in the assay with Cryptococcus neoformans it was 4 µg/mL (≈ 11.5 µM).
Regarding `CN1CCN(CC2=C(Cl)c3cc(F)ccc3SC2)CC1`, the MIC was 16 µg/mL (≈ 51.1 µM) against Candida albicans [1]; 16 µg/mL (≈ 51.1 µM) in the assay on Candida albicans [2]; > 128 µg/mL against Aspergillus fumigatus; 32 µg/mL (≈ 102 µM) with Candida tropicalis; 16 µg/mL (≈ 51.1 µM) against Candida albicans [3]; 1 µg/mL (≈ 3.2 µM) in the assay with Cryptococcus neoformans.
Consider `O=C1CCSc2ccc(F)cc21`, for which the MIC against Candida albicans [1] is 8 µg/mL (≈ 43.9 µM); against Candida albicans [2], 64 µg/mL (≈ 351 µM); in the assay on Aspergillus fumigatus, 64 µg/mL (≈ 351 µM); against Candida tropicalis, 16 µg/mL (≈ 87.8 µM); in the assay with Candida albicans [3], 32 µg/mL (≈ 176 µM); with Cryptococcus neoformans it was 64 µg/mL (≈ 351 µM).
For the compound `CN1CCN(CC2=C(Cl)c3cc(Br)ccc3SC2)CC1`, the MIC in the assay on Candida albicans [1] is 8 µg/mL (≈ 21.4 µM); with Candida albicans [2] it was 64 µg/mL (≈ 171 µM); against Aspergillus fumigatus, > 128 µg/mL; in the assay on Candida tropicalis, 16 µg/mL (≈ 42.8 µM); against Candida albicans [3], 16 µg/mL (≈ 42.8 µM); in the assay with Cryptococcus neoformans, 8 µg/mL (≈ 21.4 µM).
For the compound `CC(C)NCC1=C(Cl)c2cc(Cl)ccc2SC1`, the minimal inhibitory concentration (MIC) in the assay with Candida albicans [1] stood at 16 µg/mL (≈ 55.5 µM); against Candida albicans [2], 32 µg/mL (≈ 111 µM); against Aspergillus fumigatus, 64 µg/mL (≈ 222 µM); against Candida tropicalis it was 32 µg/mL (≈ 111 µM); against Candida albicans [3], 32 µg/mL (≈ 111 µM); in the assay with Cryptococcus neoformans, 0.5 µg/mL (≈ 1.73 µM).
Regarding `Fc1ccc2c(c1)C(Cl)=C(CN1CCCCC1)CS2`, the MIC is 8 µg/mL (≈ 26.9 µM) in the assay on Candida albicans [1]; 16 µg/mL (≈ 53.7 µM) against Candida albicans [2]; > 128 µg/mL against Aspergillus fumigatus; 16 µg/mL (≈ 53.7 µM) against Candida tropicalis; 2 µg/mL (≈ 6.72 µM) with Candida albicans [3]; 2 µg/mL (≈ 6.72 µM) against Cryptococcus neoformans.
`CC(C)N(CC1=C(Cl)c2cc(F)ccc2SC1)C(C)C`: the MIC is 4 µg/mL (≈ 12.7 µM) with Candida albicans [1]; 64 µg/mL (≈ 204 µM) in the assay with Candida albicans [2]; > 128 µg/mL against Aspergillus fumigatus; 2 µg/mL (≈ 6.37 µM) against Candida tropicalis; 4 µg/mL (≈ 12.7 µM) in the assay with Candida albicans [3]; 4 µg/mL (≈ 12.7 µM) against Cryptococcus neoformans.
As for `ClC1=C(Cn2cncn2)CSc2ccc(Br)cc21`, the MIC is 64 µg/mL (≈ 187 µM) in the assay on Candida albicans [1]; > 128 µg/mL in the assay with Candida albicans [2]; > 128 µg/mL against Aspergillus fumigatus; > 128 µg/mL against Candida tropicalis; > 128 µg/mL in the assay with Candida albicans [3]; 8 µg/mL (≈ 23.3 µM) with Cryptococcus neoformans.
Turning to `Cc1ccc2c(c1)C(Cl)=C(CN1CCN(C)CC1)CS2`, the minimal inhibitory concentration (MIC) is 8 µg/mL (≈ 25.9 µM) with Candida albicans [1]; 64 µg/mL (≈ 207 µM) in the assay on Candida albicans [2]; > 128 µg/mL in the assay with Aspergillus fumigatus; 8 µg/mL (≈ 25.9 µM) against Candida tropicalis; 32 µg/mL (≈ 104 µM) against Candida albicans [3]; 32 µg/mL (≈ 104 µM) in the assay with Cryptococcus neoformans.

A word on the MIC: it is the lowest concentration that inhibits growth of the organism. A higher MIC goes with a need for much substance.
